From PubChem BioAssay
Compounds with a hit are over-represented: about 5.2% of the library has one in this group of screens.
EBNA-1 inh – blocks EBNA-1 binding to DNA | EBNA-1 DNA binding, fluorescence polarization | inhibition, % at 14.8 µM | hit rate 0.34% among 300,000 | AID 1950; in the data active = inhibition above about 28%
M18AAP inhibitor – blocks P. falciparum M18 aspartyl aminopeptidase. recombinant PfM18AAP, H-Glu-NHMec fluorogenic cleavage. inhibition, % at 7.35 µM. hit rate 1.2% among 290,000;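 active = inhibition above the campaign mean inhibition over all tested compounds plus 3 SD, cut at about 28% in these data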;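 note: 0% = plate median of test compound wells and 100% = 2 mM ZnCl2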
ALR H2O2 inh – inhibitors of human sulfhydryl oxidase ALR; inhibition, % (no concentration beside the values); purified ALR, DTT oxidation, H2O2 HRP-luminol luminescence; hit rate 3.8% among 290,000; P55789;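 active = mean replicate inhibition above about 79%, with every replicate also reaching it, limit read from the data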
Target sequence (P55789 whole entry, looked up): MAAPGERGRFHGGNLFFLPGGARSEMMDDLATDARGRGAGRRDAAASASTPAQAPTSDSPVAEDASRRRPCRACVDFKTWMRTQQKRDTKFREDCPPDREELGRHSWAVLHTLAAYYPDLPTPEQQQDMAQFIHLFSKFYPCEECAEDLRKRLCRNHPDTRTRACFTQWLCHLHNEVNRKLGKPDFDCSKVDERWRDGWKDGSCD
core dimer inh – blocks dimerization of HCV core protein. TR-FRET GST/Flag-core106 dimerization, 1536-well. inhibition, % at 5 µM. hit rate 0.33% among 300,000. AID 1899;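 active = inhibition above the mean of all tested compounds plus 3 SD, set per screening campaign, cut at about 45% in these data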
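Material: GST/Flag-tagged HCV core106 proteins. Incubation: 4 h, 22.5 °C incubation. Read-out basis: inhibition (%) from 671 over 617 nm ratio. Measured by: TR-FRET, excitation 340 nm, emission 617 and 671 nm.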
ZTA DNA inh – counter-screen for EBNA-1 inhibitors: inhibitors of Epstein-Barr virus ZTA; AID 2234; ZTA-DNA binding, fluorescence polarization; P03206; inhibition, % at 11 µM; hit rate 0.15% among 320,000; in the data active = inhibition above about 33%
Target sequence (P03206 whole entry, looked up): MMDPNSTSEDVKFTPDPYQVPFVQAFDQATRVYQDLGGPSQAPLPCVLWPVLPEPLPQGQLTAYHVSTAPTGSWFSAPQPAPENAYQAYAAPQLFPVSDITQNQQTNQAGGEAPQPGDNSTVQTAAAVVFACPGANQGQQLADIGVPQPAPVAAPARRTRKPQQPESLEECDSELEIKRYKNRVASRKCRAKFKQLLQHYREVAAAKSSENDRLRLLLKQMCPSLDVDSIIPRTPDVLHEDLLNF
HCV NS3 hel inh – blocks Hepatitis C virus NS3 helicase unwinding; AID 1800; inhibition, % at 10.9 µM; hit rate 0.56% among 290,000; NS3 helicase DNA unwinding, Cy5 molecular beacon fluorescence;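 active = inhibition above the mean of all tested compounds plus 3 SD, set per campaign, cut at about 35% in these data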;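 note: 0% = DMSO wells and 100% = thioflavine S control wells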
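System: NS3 helicase fragment of HCV / Schedule: 1 h at 25 °C / Control set: DMSO alone as 0% and 110 µM thioflavine S as 100% / Reagent: Cy5/quencher beacon DNA duplex and ATP to start / Technique: Cy5 fluorescence / Replication: singlicate / Evaluation: % inhibition of end-to-start signal ratio versus controls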
Active calls of the source: *; . = no result given.

SMILES	EBNA-1 inh	M18AAP inhibitor	ALR H2O2 inh	core dimer inh	ZTA DNA inh	HCV NS3 hel inh
Cc1ccc(NC(=O)c2cccc(S(=O)(=O)N3CCCCC3)c2)cc1	1	6	-16	1	-6	-9
CCOC(=O)C(C)Sc1ncnc2c1nnn2-c1ccc(F)cc1 (stereo not drawn)	7	-3	96*	0	-19	3
Cc1ccc(N2C(=O)N(CC(=O)Nc3ccc([N+](=O)[O-])cc3)C(=O)C2C)cc1 (stereo not drawn)	-16	0	-3	-3	3	-13
COCCCn1c(=O)/c(=C\c2cccc(OC)c2OC)s/c1=C(/C#N)C(=O)Nc1ccc(C(=O)O)cc1	-9	5	98*	24	11	21
O=C(Nc1ccccc1)Nc1ccc(O)c2ccccc12	5	.	87*	2	-4	.
CSCc1ccc(C(=O)NC(C)c2ccc(-n3ccnc3)cc2)cc1 (stereo not drawn)	.	1	98*	.	.	2
CN(C)c1ccc(C2C3C(=O)N(c4ccc(C(=O)O)cc4)C(=O)C3ON2c2ccccc2)cc1 (stereo not drawn)	0	8	76*	-8	-13	24
O=C(CSc1nc2ccccc2c(=O)[nH]1)c1ccc(O)cc1O	.	1	.	.	.	-23
CCOc1ccc(C2NC(=O)CCC2[N+](=O)[O-])cc1 (stereo not drawn)	-14	-1	0	-2	-17	-4
CCOC(=O)Cc1nnc(NC(=O)c2ccccc2OCC)s1	11	3	-14	2	-15	-4
Cn1c(SCc2ccc(C#N)cc2Cl)nc2ccccc21	3	-8	96*	3	3	3
COc1ccc(CCNC(=O)CSC(=O)c2ccccc2)cc1OC	10	-12	99*	-1	-1	3
COc1cccc(CNC(=O)c2ccc(C3SCCS3)cc2)c1	4	-7	91*	-2	-7	-3
O=C(NCCS(=O)(=O)NCc1ccccn1)c1ccccc1	-3	.	-5	-2	3	.
O=C(Nc1nnc(C2CC2)s1)C1Cc2ccccc2CN1C(=O)c1ccco1 (stereo not drawn)	-5	0	-5	54*	-17	19
O=C(O)c1ccc(-c2ccc(O)c(F)c2)cc1	7	8	98*	3	-14	-3
O=C(Nc1nc2ccc(S(=O)(=O)N3CCCC3)cc2s1)c1cccs1	-1	-1	.	8	-3	9
COc1ccc(N2CCN(C(=O)c3ccc4c(c3)OCO4)CC2)cc1	-10	7	84*	2	-3	0
CCCn1c(NCc2cccc(OC)c2O)nc2ccccc21	2	-3	94*	0	-4	0
CCn1c2ccccc2c2cc(NC(=O)CSc3nnc(-c4ccc(OC)c(OC)c4)n3N)ccc21	5	7	98*	5	10	-15
Cc1c(C(=O)OC2CCCC2)[nH]c2c1C(=O)CC(c1ccco1)C2 (stereo not drawn)	8	1	.	17	3	18
C=CCn1c(N)cc(=O)nc1SCC(=O)NC(C)c1ccccc1 (stereo not drawn)	2	-4	-3	3	8	-1
Nc1ccc(S(=O)(=O)Nc2nccc(/C=C/c3cccc(Br)c3)n2)cc1	3	10	4	20	22	6
CC(C)CN(C(=O)COC(=O)CNC(=O)c1ccccc1)c1c(N)n(Cc2ccccc2)c(=O)[nH]c1=O	-2	.	.	0	-10	.
Cc1ccc(C(=O)NCC(=O)OC(C)C(=O)Nc2ccc(N3CCOCC3)cc2)s1 (stereo not drawn)	3	-3	93*	2	16	6
SMILES	EBNA-1 inh	M18AAP inhibitor	ALR H2O2 inh	core dimer inh	ZTA DNA inh	HCV NS3 hel inh
CCc1ccc(C2C(C#N)=C(N)SC(N)=C2C#N)cc1	-13	5	7	31	-2	24
O=C(CCl)NC(=O)NC12CC3CC(CC(C3)C1)C2	-13	7	86*	-3	-18	-6
COc1cccc(NC(=O)N2CCCCCC2)c1	-2	-15	-14	-2	4	11
CC(C)CCN1CCN(C2CCN(c3ccc4c(c3)OCO4)CC2)CC1CCO (stereo not drawn)	4	25	99*	-4	-10	-9
O=C(COC(=O)CN1C(=O)C2CCCCC2C1=O)NCc1ccc(Cl)cc1Cl (stereo not drawn)	.	.	-13	.	-7	.
CCc1ccc(S(=O)(=O)Nc2ccc(O)c3c(=O)cc(-c4ccccc4Cl)oc23)cc1	8	.	3	9	-6	.
Cc1cc(-c2nnc3n2N=C(c2ccc(-c4ccccc4)cc2)CS3)n[nH]1	13	-3	-11	33	19	-32
C/C(=N\NC(=O)c1ccncc1)c1cccc(NC(=O)c2ccc(C(C)(C)C)cc2)c1	-13	-1	2	0	5	-2
CC1CCCCC1NC(=O)c1ccc(-n2cncn2)cc1 (stereo not drawn)	.	.	24	.	.	.
Cc1cc(C)c2sc(N(CCCN(C)C)C(=O)c3ccc(S(=O)(=O)N4CCc5ccccc5C4)cc3)nc2c1	-3	.	-2	-8	25	.
O=C(N/N=C/c1ccc(F)cc1)c1cc(-c2ccco2)nc2ccccc12	11	10	-6	69*	5	39*
CCn1c(CNC(C)=O)nnc1SCC(=O)c1ccc(Br)cc1	0	-2	96*	-2	4	2
CCCCOC(=O)Nc1ccc(N2CCOCC2)cc1	4	6	-7	-2	7	-2
Cn1cnc(S(=O)(=O)N2CCN(c3cccc(Cl)c3)CC2)c1	-21	-3	6	-8	-9	-1
COc1ccccc1NC(=O)CSc1nc(O)cc(=O)n1C	-1	0	99*	-1	-5	6
COc1ccc(CSc2nc(C)[nH]c2[N+](=O)[O-])cc1[N+](=O)[O-]	7	-3	100*	-8	-10	-8
O=C(Cn1cnc([N+](=O)[O-])n1)NCCO	-6	5	.	0	-3	-2
CCN1CCn2c3c(c4cc(C)ccc42)CCCC31 (stereo not drawn)	-21	6	98*	-2	-3	4
Cc1cc(Br)c2nc3c(c(C(=O)O)c2c1)CCCCC3	-2	0	-1	72*	-4	-4
Cc1c(C(=O)NCc2nnc(-c3ccccc3)o2)oc2c(F)cccc12	.	-2	-10	.	.	4
Cc1cc(N2CCCC2)ccc1NC(=O)CN1C(=O)NC(C)(c2ccccc2)C1=O (stereo not drawn)	-7	30*	99*	-5	4	-51
COc1cc2cc(NC(C)=O)cc(NCc3ccccc3)c2cc1OC	.	16	53	.	.	-1
CCC(=O)Nc1nc(C)c(-c2csc(Nc3cccc(C(=O)O)c3)n2)s1	9	11	88*	-6	-10	10
O=C(CN1CCN(S(=O)(=O)c2ccccc2)CC1)Nc1ccc([N+](=O)[O-])cc1	-4	-4	-1	-8	-7	-1
O=C(NCCCN1CCCC1=O)C1CCC(CNS(=O)(=O)c2ccc(Cl)cc2)CC1 (stereo not drawn)	-26	0	-1	-5	11	2
